Screening data (PubChem BioAssay)
Shown are actives, neighbours in structure and some others; about 2.6% of the full set was active somewhere.
Ecoli rRNA inh – selective bacterial rRNA inhibition in E. coli; E. coli WT GFP vs humanized-ribosome RFP mutants, fluorescence, 24 h; stronger effect = lower value; DMSO median 0, no signal -100; GFP signal change (wild-type ribosome), % (no concentration beside the values); 1.6% of 350,000 active;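 active means significant combined selectivity score with lowered wild-type GFP, culture density cut under 30%, mutant RFP and density less affected; inactive means any of these conditions unmet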
HIV Env fusion – inhibitors of HIV Env-mediated cell fusion; inhibition, % at 12.3 µM; 1.1% of 360,000 active; HeLa-JRFL Env/CEM21 cell fusion, luciferase; AID 651610;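 active means mean replicate inhibition score of at least 50 and every replicate individually at or above 50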
Vif imaging – inhibitors of HIV Vif; HEK293T cells, Vif self-association by quenched fluorescence, imaging, 24 h; inhibition, % at 7.49 µM; 0.35% of 340,000 active; in the data active means inhibition above about 50%, passing the limit was not always enough
FN deposit inh – fibronectin deposition inhibition; AH1F fibroblasts, Alexa488-fibronectin deposition fluorescence, overnight; 0.086% of 350,000 active; AID 743247; inhibition, % at 12.6 µM;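 active means mean inhibition across replicates of 30% or more, regardless of how many single replicates reach that level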
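Schedule: 1 h cell adhesion before compound, then overnight fibronectin incubation; test system: AH1F fibroblast monolayer depositing Alexa488-labelled fibronectin into matrix; quantity: 10000 AH1F cells per well; probe or stimulus: fluorescent fibronectin at 24 nM final; signal: fluorescence, ex 485 nm, em 525 nm; evaluation: percent inhibition as loss of matrix-bound fibronectin fluorescence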
S100A4 inh HTS – inhibitors of human S100A4 binding to myosin IIA peptide. P26447. S100A4/TAMRA-MyoIIA peptide fluorescence polarization. inhibition, % at 10.7 µM. 0.14% of 360,000 active. AID 652163;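 active means mean inhibition of at least 70% across replicates, with every replicate also reaching that level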
Target sequence (P26447 whole entry, looked up): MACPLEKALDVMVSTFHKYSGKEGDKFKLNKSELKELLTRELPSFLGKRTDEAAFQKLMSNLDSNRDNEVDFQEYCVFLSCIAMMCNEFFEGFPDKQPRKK
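Material: human S100A4 monomer with TAMRA-labelled myosin IIA peptide; buffer or medium: HEPES pH 7.2 with CaCl2, KCl, NaCl, DTT, Triton; compound dosing: one concentration per compound; schedule: 5 min incubation before reading; benchmarks: neutral control DMSO, positive control TFP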
miR122 inh – blocks miR-122 activity in Huh7 sensor cells; Huh7 miR-122 Renilla luciferase sensor, 48 h; neutral wells = 0, positive control = 100; activation (reporter increase), % at 12.5 µM; 0.3% of 340,000 active;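 active means mean replicate activation score at least 90 and every replicate individually at or above 90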;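 further: higher luciferase means less miR-122 activity so hits act as miR-122 inhibitors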
Numbers stand for hits; i = inactive; nt = no result shown; [ ] = remark or other dose.

SMILES	Ecoli rRNA inh	HIV Env fusion	Vif imaging	FN deposit inh	S100A4 inh HTS	miR122 inh
CC(C)NC(=O)N(C)C[C@@H]1Oc2ccc(N)cc2C(=O)N(C)C[C@H]1C	i	nt	nt	i	nt	nt
CC(=O)Nc1ccc(S(=O)(=O)Nc2cccc(-c3csc(C)n3)c2)cc1	nt	i	i	i	i	283
COc1cc(C(CCN2CCCC(C)C2)c2c(OC)cc(OC)c3c(-c4ccccc4)cc(=O)oc23)cc(OC)c1OC (stereo unspecified)	i	nt	i	nt	i	i
Cc1cn([C@@H](CCCCNC(=O)OC(C)(C)C)C(=O)NCCCCCCCCCCC(=O)N2CCN(C(=O)OC(C)(C)C)CC2)nn1	nt	nt	i	nt	nt	i
Cc1ccc(Nc2cc(C)nc(NCc3ccccc3)n2)cc1	i	151.4	i	i	i	nt
Cc1nc(-c2cccc(NS(C)(=O)=O)c2)cs1	i	nt	i	nt	i	i
COC1=C(C)C(=O)C2=C(C1=O)C1C3CC4=C(C(=O)C(OC)=C(C)C4=O)C(CNC(=O)C(C)=O)N3C(C#N)C(C2)N1C (stereo unspecified)	nt	64.0	i	i	i	i
Cc1nn(Cc2ccc(C(=O)Nc3ccccc3F)cc2)c(C)c1Cl	-24	i	i	i	i	nt
C[C@@H]1CCCCO[C@@H](CN(C)C(=O)Nc2ccc(C(F)(F)F)cc2)[C@H](C)CN([C@@H](C)CO)C(=O)c2cc(NS(=O)(=O)c3ccc(F)cc3)ccc2O1	i	i	nt	i	i	i
COc1ccccc1C#CC1=CC(=O)CC(C)(C)C1	-22.6	i	i	i	i	i
C[C@H](CO)N1C[C@H](C)[C@H](CN(C)C)Oc2cc(-c3cccnc3)ccc2S1(=O)=O	i	i	nt	i	i	i
CO[C@@H]1CN(C)C(=O)c2ccc(NC(=O)c3ccc(F)cc3)cc2OC[C@@H](C)N(C(C)=O)C[C@@H]1C	i	nt	nt	i	i	nt
O=C(C1CCCC1)N1CCCCN2[C@H](CO)[C@H](c3ccc(-c4cccc(F)c4)cc3)[C@@H]2C1	nt	nt	nt	nt	i	i
C[C@@H]1CN([C@@H](C)CO)C(=O)Cc2cc(NC(=O)NC3CCCCC3)ccc2O[C@@H]1CN(C)S(=O)(=O)c1ccc(Cl)cc1	nt	59.5[16.7 µM]	nt	nt	i	i
CCN1/C(=C2/SC(=S)N(NC(C)=O)C2=O)Sc2ccc(OC)cc21	i	i	71	i	i	i
C[C@@H]1CN([C@@H](C)CO)S(=O)(=O)c2ccc(-c3ccc(C(=O)N(C)C)cc3)cc2O[C@H]1CN(C)C(=O)C1CCC1	i	nt	nt	i	i	i
Cc1ccc(C(=O)COC(=O)C(C)N2C(=O)C3C4CCC(C4)C3C2=O)cc1 (stereo unspecified)	i	i	i	i	i	i
O=C(O)c1ccc(N/N=C/c2ccc3nccnc3c2)cc1	i	75	i	i	i	i
COc1ccc(Cl)cc1S(=O)(=O)Nc1ccncc1	i	i	i	i	i	i
COc1ccccc1C#Cc1ccc2c(c1)O[C@@H](CN(C)C)[C@H](C)CN([C@H](C)CO)S2(=O)=O	i	i	nt	i	i	nt
COc1ccc(OCC(=O)Nc2ccccc2N2CCN(C)CC2)cc1	i	i	i	i	i	i
O=C(C[C@@H]1CC[C@@H]2[C@H](COC[C@H](O)CN2C(=O)C2CCCC2)O1)NCc1ccncc1	i	nt	nt	i	i	i
COc1ccc(C2N(C(C)=O)CCN2S(=O)(=O)c2ccc(C)cc2)cc1 (stereo unspecified)	i	i	i	i	i	i
Cc1ccc(N/C=C(\[N+](=O)[O-])S(=O)(=O)c2ccccc2)cc1	-21.6	i	i	i	i	nt
C[C@H]1CN([C@@H](C)CO)C(=O)c2cc(NS(=O)(=O)c3cn(C)cn3)ccc2O[C@@H]1CN(C)CC1CC1	i	i	nt	nt	i	i
SMILES	Ecoli rRNA inh	HIV Env fusion	Vif imaging	FN deposit inh	S100A4 inh HTS	miR122 inh
Cc1ccc2ncnc(Nc3ccc(C)c(C)c3)c2c1	-27.4	nt	i	nt	i	nt
COC(=O)c1ccc2c(=O)n(Cc3ccco3)c(SCC(=O)Nc3cc(C)on3)nc2c1	i	i	53	i	i	nt
CC(=O)C1=C(C)NC(SCC(N)=O)=C(C#N)C1c1sccc1C (stereo unspecified)	i	nt	i	nt	i	nt
O=C(C[C@@H]1CC[C@H](NS(=O)(=O)c2ccc(F)cc2)[C@H](CO)O1)NC1CCC1	i	i	nt	i	i	nt
COc1ccc(Cl)cc1S(=O)(=O)N1CCN=C1C	i	34	i	i	i	i
O=C(Cc1cccnc1)N1CC(=O)N2[C@H](CO)[C@@H](c3ccc(C4=CCCC4)cc3)[C@H]2C1	i	nt	nt	i	i	nt
COc1ccc(C2c3ccsc3CCN2C(=O)C(C)(C)C)cc1 (stereo unspecified)	-47	i	i	i	i	nt
CC(=O)c1ccc(OCC(O)Cn2nnc3ccccc32)cc1 (stereo unspecified)	i	nt	i	nt	i	i
COc1ccc(S(=O)(=O)N(C)C[C@H]2Oc3cc(C#CC4CC4)ccc3S(=O)(=O)N([C@H](C)CO)C[C@H]2C)cc1	i	i	nt	i	i	135[16.7 µM]
COc1ccccc1C1CC(=O)Oc2cc(C)c(Cl)cc21 (stereo unspecified)	-21	i	i	i	i	i
Cc1ccc(S(=O)(=O)Nc2ccc3c(c2)C(=O)N([C@@H](C)CO)C[C@@H](C)[C@H](CN(C)Cc2ccc(C(F)(F)F)cc2)OCCCC[C@@H](C)O3)cc1	i	108[16.7 µM]	nt	i	i	i
O=C(C(Cc1ccccc1)N1C(=O)c2ccccc2C1=O)N1c2ccccc2CCc2ccccc21 (stereo unspecified)	i	66	i	i	i	nt
O=P(c1ccccc1)(c1ccccc1)C(c1ccccn1)P(=O)(c1ccccc1)c1ccccc1	i	66.4	i	i	i	i
O=C1CCCN1c1ccc(S(=O)(=O)N2CCCCC2)cc1	i	i	i	i	i	i
O=C(O)CNC(=S)N(Cc1ccccc1)Cc1cccs1	i	i	i	i	i	nt
COc1ccc(/C=N/NC(=O)c2ccccc2O)cc1CN1CCOCC1	i	i	i	i	i	i
CSC1=NCCN1S(=O)(=O)c1ccc2ccccc2c1	i	i	i	i	i	nt
CCOC(=O)C(c1ccccc1)C(Nc1cc(C(F)(F)F)cc(C(F)(F)F)c1)c1ccccn1 (stereo unspecified)	i	67.2	i	i	i	nt
C/C(=N\Nc1ccc(S(=O)(=O)Nc2ccccc2)cc1[N+](=O)[O-])c1ccncc1	i	i	nt	i	i	nt
C[C@@H](NC(=O)C[C@H]1C[C@@H]2c3cc(NC(=O)CN(C)C)ccc3O[C@@H]2[C@@H](CO)O1)c1ccccc1	i	i	nt	i	i	i
COc1ccc2c3c([nH]c2c1)[C@H](CO)N(Cc1cc(F)ccc1F)CC31CCN(C)CC1	i	nt	nt	nt	nt	nt
